Here are results for ten compounds from ChEMBL document CHEMBL1130193, “Synthesis, cardiotonic activity, and structure-activity relationships of 17 beta-guanylhydrazone derivatives of 5 beta-androstane-3 beta, 14 beta-diol acting on the Na+,K(+)-ATPase receptor” (J Med Chem, 1997).

The nature of experiment [1]: % of preparations of arrhythmogenic activity was determined by the onset of the first series of ectopic beats. Type of experiment: functional, Heart. Also on record: concentration or dose not given beside the values. The method, boiled down: (§1)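 Isolated atrium preparations in solution bubbled with 95% O2/5% CO2, driven by platinum electrodes with square-wave pulses at 1 Hz (1 ms, twice threshold voltage). After 60 min equilibration, cumulative concentrations were added, each kept until maximal response or arrhythmias appeared.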

The species named for experiment [2] is Cavia porcellus. As to the kind of experiment: In vitro inotropic activity was determined by the affects of contractile force on guinea pig left atrium; Maximal increase in force of contraction. Conditions: Cardiac atrium. It is filed as functional. The essentials: as §1
For experiment [3], the species on record is Cavia porcellus. As to the kind of experiment: In vitro inotropic activity was determined by the affects of contractile force on guinea pig left atrium. Type of experiment: functional, Cardiac atrium. The essentials: as §1
Experiment [4] has as its target Sodium/potassium-transporting ATPase subunit alpha-1 (Canis lupus familiaris, UniProt P50997). The experiment can be described thus: Inhibition of Na+/K+ ATPase from dog kidney.
A short description of experiment [5]: Arrhythmogenic activity was determined by the onset of the first series of ectopic beats. It is filed as functional, Heart. The method, boiled down: as §1
The species named for experiment [6] is Cavia porcellus. The experiment can be described thus: (§2) In vitro inotropic activity was determined by the affects of contractile force on guinea pig left atrium. Type of experiment: functional, organism-based. The note with it: Cardiac atrium. The method, boiled down: as §1
Experiment [7] is filed under the species Cavia porcellus. The experiment is described as §2. It is filed as functional, Cardiac atrium. The method, boiled down:
as §1

By Emax is commonly meant the maximal effect, on the per cent scale that the assay sets. Broadly, the IC50 is the midpoint of a concentration-inhibition curve. For orientation: EC50 means the midpoint of the concentration-response curve. Turning to `C[C@]12CC[C@H](O)C[C@H]1CC[C@@H]1[C@@H]2CC[C@]2(C)[C@@H](/C=N/N=C(N)N)CC[C@]12O.Cl`, the Activity in experiment [1] came out at 57%; in experiment [5] it was 30 µM. The compound further yielded an Emax in experiment [2] of 265%. Also, the “concentration giving Emax” value in experiment [3] is 30 µM. In addition, the IC50 in experiment [4] came out at 1.58 µM. The same compound registered an EC50 in experiment [6] of 4 µM.
On to `C[C@]12CC[C@H](O)C[C@H]1CC[C@@H]1[C@@H]2CC[C@]2(C)[C@@H](/C=C/C=N/NC3=NCCN3)CC[C@]12O`, for which the figures for the Activity in experiment [1] and in experiment [5] were 50% and 100 µM, respectively. Moreover, the Emax in experiment [2] came out at 136%. Further, the “concentration giving Emax” value in experiment [3] turned out to be 100 µM. Also, in experiment [6], a half-maximal response (EC50) required 9 µM.
Take `C[C@]12CC[C@H](O)C[C@H]1CC[C@@H]1[C@@H]2CC[C@]2(C)[C@@H](/C=C/C=C/C=N/N=C(N)N)CC[C@]12O`: the Activity in experiment [1] worked out at 100%; in experiment [5], 300 µM. The same compound registered a maximum response (Emax) in experiment [2] of 98%. In addition, the “concentration giving Emax” value in experiment [3] was 100 µM. Further, the IC50 in experiment [4] came out at 7.94 µM. In experiment [6], this compound showed an EC50 of 15 µM.
In the case of `C[C@]12CC[C@H](O)C[C@H]1CC[C@@H]1[C@@H]2CC[C@]2(C)[C@@H](/C=N/NC3=NCCN3)CC[C@]12O`, the Activity in experiment [1] was found to be 0%; in experiment [5], 300 µM. The compound also showed an Emax in experiment [2] of 129%. Besides, in experiment [3], the “concentration giving Emax” value turned out to be 300 µM. For the same compound, in experiment [6], the EC50 is 17 µM.
In the case of `C[C@]12CC[C@H](O)C[C@H]1CC[C@@H]1[C@@H]2CC[C@]2(C)[C@@H](/C=N/NC3=NCCCN3)CC[C@]12O`, the Emax in experiment [2] stood at 62%. The “concentration giving Emax” value in experiment [3] worked out at 30 µM. The compound further displayed an Activity in experiment [5] of 30 µM. In experiment [6], this compound returned an EC50 of 5 µM.
Consider `C[C@]12CC[C@H](O)C[C@H]1CC[C@@H]1[C@@H]2CC[C@]2(C)[C@@H](/C=C/C=N/N=C(N)N)CC[C@]12O`, for which the Activity in experiment [1] was 20%; in experiment [5] it was 3 µM. In experiment [2], this compound displayed an Emax of 140%. For the same compound, in experiment [3], the “concentration giving Emax” value is 3 µM. The compound further came in with an IC50 in experiment [4] of 0.16 µM. In experiment [6], this compound returned an EC50 of 0.4 µM.
As for `C[C@]12CC[C@H](O)C[C@H]1CC[C@@H]1[C@@H]2CC[C@]2(C)[C@@H](CNN=C(N)N)CC[C@]12O.Cl`, the results for the Activity in experiment [1] and in experiment [5] were 0% and 100 µM, respectively. In experiment [2], this compound came in with an Emax of 166%. Also, the “concentration giving Emax” value in experiment [3] was determined as 30 µM. Half-maximal inhibition in experiment [4] (IC50) was put at 2 µM. Further, the EC50 in experiment [6] was found to be 8 µM.
As to `C[C@]12CC[C@H](O)C[C@H]1CC[C@@H]1[C@@H]2CC[C@]2(C)[C@@H](/C=C/C3=CC(=O)OC3)CC[C@]12O`, the “concentration giving Emax” value in experiment [7] is 100 µM. Also, the Activity in experiment [1] was determined as 0%; in experiment [5] it was 300 µM. The compound further had an Emax in experiment [2] of 110%. The compound further yielded an IC50 in experiment [4] of 3.98 µM. For the same compound, a half-maximal effect in experiment [6] (EC50) was put at 14 µM.
Regarding `C[C@]12CC[C@H](O)C[C@H]1CC[C@@H]1[C@@H]2CC[C@]2(C)[C@@H](C3=CC(=O)OC3)CC[C@]12O` [DIGITOXIGENIN], the “concentration giving Emax” value in experiment [7] was 3 µM. The Activity stood at 60% in experiment [1] and 10 µM in experiment [5]. The same compound showed an Emax in experiment [2] of 200%. Further, half-maximal inhibition in experiment [4] (IC50) was put at 0.5 µM. Also, the midpoint of the response in experiment [6], the EC50, lay at 0.6 µM.
For `C[C@H]1O[C@@H](O[C@H]2[C@@H](O)C[C@H](O[C@H]3[C@@H](O)C[C@H](O[C@H]4CC[C@@]5(C)[C@H](CC[C@@H]6[C@@H]5C[C@@H](O)[C@]5(C)[C@@H](C7=CC(=O)OC7)CC[C@]65O)C4)O[C@@H]3C)O[C@@H]2C)C[C@H](O)[C@@H]1O` [DIGOXIN], the figures for the Activity in experiment [1] and in experiment [5] were 50% and 3 µM, respectively. Moreover, in experiment [3], the “concentration giving Emax” value was found to be 1 µM. The compound also displayed an EC50 in experiment [6] of 0.4 µM.
